Measured values reported in ChEMBL document CHEMBL3627702, “Navigating CYP1A Induction and Arylhydrocarbon Receptor Agonism in Drug Discovery. A Case History with S1P1 Agonists” (J Med Chem, 2015).
Values belong to the compound of their own block, whether it stands above or below them.

Tests used:
Rattus norvegicus [1] = experiment: Dose normalized AUC in Sprague-Dawley rat at 25 mg/kg, po QD measured on day 4; type: ADME, organism-based; conditions: in vivo
Method in brief: (§1)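 Male CD rats (226−325 g), n = 3, given the compound once daily by oral gavage for 4 days. Vehicle was 1% (w/v) methylcellulose aq suspension at 3−6 mg/mL, dosed at 5 mL/kg (target 15−30 mg/kg). Tail vein blood was taken on days 1 and 4 up to 24 h postdose. Blood was diluted 1:1 with water, extracted by acetonitrile protein precipitation and analysed by LC−MS/MS against calibration standards in diluted blood.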

[2] = Dissociation constant, pKa of the compound; type: physicochemical
CYP1A2 [3] = experiment: Induction of CYP1A2 mRNA expression in Sprague-Dawley rat hepatic microsomes at 25 mg/kg, po QD for 4 days relative to control; type: ADME, organism-based, Liver; conditions: read-out: FC
Rattus norvegicus [4] = experiment: Dose normalized AUC in Sprague-Dawley rat at 25 mg/kg, po QD measured on day 1; type: ADME, organism-based; conditions: in vivo; method in brief: as §1
[5] = Cmax in Sprague-Dawley rat at 25 mg/kg, po QD measured on day 1; type: ADME, organism-based; design: dose 25 mg/kg, route oral; conditions: in vivo; method in brief: as §1
[6] = AUC in Sprague-Dawley rat at 25 mg/kg, po QD measured on day 4; type: ADME, organism-based; conditions: in vivo; method in brief: as §1
[7] = Lipophilicity, log D of the compound at pH 7.4; type: physicochemical; conditions: buffer
[8] = AUC in Sprague-Dawley rat at 25 mg/kg, po QD measured on day 1; type: ADME, organism-based; conditions: in vivo; method in brief: as §1
[9] = Cmax in Sprague-Dawley rat at 25 mg/kg, po QD measured on day 4; type: ADME, organism-based; design: dose 25 mg/kg, route oral; conditions: in vivo; method in brief: as §1
CYP1A1 [10] = experiment: Induction of CYP1A1 mRNA expression in Sprague-Dawley rat hepatic microsomes at 25 mg/kg, po QD for 4 days relative to control; type: ADME, organism-based, Liver; conditions: read-out: FC
Method in brief: (§2)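 Male CD rats (226–325 g, n = 3) were dosed by oral gavage once daily for 4 days as a 1% w/v aqueous methylcellulose suspension (3–6 mg/mL, 5 mL/kg). At the end of the study, a left lateral liver lobe section was placed in RNALater and homogenised in TRIzol. RNA was purified, DNase-treated and converted to cDNA, and Cyp1a1 was read on low-density TaqMan arrays.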

[11] = Cmax in Sprague-Dawley rat at 19 mg/kg, po QD measured on day 4; type: ADME, organism-based; design: dose 19 mg/kg, route oral; conditions: in vivo; method in brief: as §1
[12] = AUC in Sprague-Dawley rat at 19 mg/kg, po QD measured on day 1; type: ADME, organism-based; conditions: in vivo; method in brief: as §1
CYP1A1 [13] = experiment: Induction of CYP1A1 mRNA expression in Sprague-Dawley rat hepatic microsomes at 19 mg/kg, po QD for 4 days relative to control; type: ADME, organism-based, Liver; conditions: read-out: FC; method in brief: as §2
CYP1A2 [14] = experiment: Induction of CYP1A2 mRNA expression in Sprague-Dawley rat hepatic microsomes at 19 mg/kg, po QD for 4 days relative to control; type: ADME, organism-based, Liver; conditions: read-out: FC
Rattus norvegicus [15] = experiment: Dose normalized AUC in Sprague-Dawley rat at 19 mg/kg, po QD measured on day 4; type: ADME, organism-based; conditions: in vivo; method in brief: as §1
Rattus norvegicus [16] = experiment: Dose normalized AUC in Sprague-Dawley rat at 19 mg/kg, po QD measured on day 1; type: ADME, organism-based; conditions: in vivo; method in brief: as §1
[17] = Cmax in Sprague-Dawley rat at 19 mg/kg, po QD measured on day 1; type: ADME, organism-based; design: dose 19 mg/kg, route oral; conditions: in vivo; method in brief: as §1
[18] = AUC in Sprague-Dawley rat at 19 mg/kg, po QD measured on day 4; type: ADME, organism-based; conditions: in vivo; method in brief: as §1
[19] = Oral bioavailability in CD rat at 3 mg/kg; type: ADME, organism-based; conditions: in vivo
Method in brief: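 Male CD rats cannulated in the femoral and jugular veins, n = 3, crossover design. Day 1: 1 h iv infusion at 1 mg/kg (0.2 mg/mL in ≤5% DMSO/≥95% 10% Kleptose in saline, 5 mL/kg/h). Day 2: oral gavage at 3 mg/kg (0.6 mg/mL in 1% methylcellulose, 5 mL/kg). Blood assayed by LC–MS/MS after acetonitrile precipitation.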

[20] = Cmax in Sprague-Dawley rat at 30 mg/kg, po QD measured on day 4; type: ADME, organism-based; design: dose 30 mg/kg, route oral; conditions: in vivo; method in brief: as §1
[21] = Cmax in Sprague-Dawley rat at 30 mg/kg, po QD measured on day 1; type: ADME, organism-based; design: dose 30 mg/kg, route oral; conditions: in vivo; method in brief: as §1
CYP1A2 [22] = experiment: Induction of CYP1A2 mRNA expression in Sprague-Dawley rat hepatic microsomes at 30 mg/kg, po QD for 4 days relative to control; type: ADME, organism-based, Liver; conditions: read-out: FC
CYP1A1 [23] = experiment: Induction of CYP1A1 mRNA expression in Sprague-Dawley rat hepatic microsomes at 30 mg/kg, po QD for 4 days relative to control; type: ADME, organism-based, Liver; conditions: read-out: FC; method in brief: as §2
[24] = AUC in Sprague-Dawley rat at 30 mg/kg, po QD measured on day 4; type: ADME, organism-based; conditions: in vivo; method in brief: as §1
Rattus norvegicus [25] = experiment: Dose normalized AUC in Sprague-Dawley rat at 30 mg/kg, po QD measured on day 1; type: ADME, organism-based; conditions: in vivo; method in brief: as §1
[26] = AUC in Sprague-Dawley rat at 30 mg/kg, po QD measured on day 1; type: ADME, organism-based; conditions: in vivo; method in brief: as §1
Rattus norvegicus [27] = experiment: Dose normalized AUC in Sprague-Dawley rat at 30 mg/kg, po QD measured on day 4; type: ADME, organism-based; conditions: in vivo; method in brief: as §1

- AUC/dose (Rattus norvegicus [1]): 38 kg·min/L
- pKa [2]: 8.4
- fold induction at 96 h (CYP1A2 [3]): 2.2
- AUC/dose (Rattus norvegicus [4]): 31 kg·min/L
- Cmax [5]: 730 ng/mL
- AUC [6]: 15600 ng·h/mL
- logD [7]: 2.36
- AUC [8]: 13200 ng·h/mL
- Cmax [9]: 870 ng/mL
- fold induction at 96 h (CYP1A1 [10]): 215
SMILES: Cc1c(-c2noc(-c3ccc(OC(C)C)c(C#N)c3)n2)ccc2c1CCN(C[C@H](O)CO)CC2

- Cmax [11]: 1530 ng/mL
- pKa [2]: 8.4
- AUC [12]: 20800 ng·h/mL
- fold induction at 96 h (CYP1A1 [13]): 126
- fold induction at 96 h (CYP1A2 [14]): 1.7
- AUC/dose (Rattus norvegicus [15]): 83 kg·min/L
- AUC/dose (Rattus norvegicus [16]): 65 kg·min/L
- logD [7]: 2.36
- Cmax [17]: 1290 ng/mL
- AUC [18]: 26000 ng·h/mL
SMILES: Cc1c(-c2noc(-c3ccc(OC(C)C)c(C#N)c3)n2)ccc2c1CCN(C[C@@H](O)CO)CC2

- bioavailability [19]: 68%
- Cmax [20]: 1380 ng/mL
- Cmax [21]: 1600 ng/mL
- fold induction at 96 h (CYP1A2 [22]): 7.3
- logD [7]: 2.78
- fold induction at 96 h (CYP1A1 [23]): 604
- AUC [24]: 23100 ng·h/mL
- AUC/dose (Rattus norvegicus [25]): 48 kg·min/L
- AUC [26]: 23000 ng·h/mL
- AUC/dose (Rattus norvegicus [27]): 59 kg·min/L
SMILES: CC(C)Oc1ccc(-c2nc(-c3ccc4c(c3)CCN(C(CO)CO)CC4)no2)cc1C#N
